Screening data (PubChem BioAssay)
NR2E3 ag-1: inhibitors of NR2E3-RetCOR corepressor binding, primary screen, NR2E3 agonist project, biochemical, TR-FRET, GST-NR2E3, biotin-RetCOR; inhibition of corepressor binding, % at 4.78 µM; 320,000 compounds, 0.12% hits; 1536-well; AID 2300, 2010;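 active = percent inhibition above the cutoff of mean plus 3 SD of all tested compounds, set per screening campaign, cut at about 20% in these data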;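 note: 0% = DMSO wells and 100% = biotin wells as full block of FRET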
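Test system: GST-NR2E3 and biotin-RetCOR proteins | Quantity: 1.35 nM GST-tagged NR2E3 final | Medium: Tris pH 7.5 | Also added: 7 nM biotin-RetCOR | Dosing: Compound at 4.8 µM, single dose | Timing: 5 h at 4 °C | Detection: Time-resolved FRET | Read-out basis: Percent inhibition | Benchmarks: Biotin wells as high control, 0.6% DMSO wells as low control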
Vif inh: HIV Vif self-association inhibitors, primary screen, imaging, HEK293T, single point | HEK293T cells, Vif self-association by quenched fluorescence, 24 h | inhibition, % at 7.49 µM | 340,000 compounds, 0.35% hits; in the data active = inhibition above about 50%, passing the limit was not always enough; inconclusive = no clear call, values can overlap the other calls; inactive = below about 31%
NR2E3 ag-2: NR2E3 agonists in two-hybrid cells, primary screen, cell-based, luminescence, CHO-S, Gal4-NCOR/VP16-NR2E3; Photoreceptor-specific nuclear receptor (Homo sapiens), Q9Y5X4; luciferase; inhibition of corepressor binding, % at 3.98 µM; 360,000 compounds, 0.35% hits;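 active = inhibition above the mean of all tested compounds plus 3 SD, cut at about 70% in these data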;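 note: 0% = DMSO with NR2E3 transfected cells and 100% = cells lacking NR2E3 construct; higher means lower luciferase signal from less NR2E3 corepressor binding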
MT1-MMP act inh: blockers of MT1-MMP proenzyme processing, primary screen, HT1080 RFP-PRO-GFP cells, GFP/RFP fluorescence; Matrix metalloproteinase-14 (Homo sapiens), P50281; GFP/RFP ratio fluorescence, overnight; percent of plate control window, DMSO zero; GFP/RFP ratio change, % at 20 µM; 360,000 compounds, 0.061% hits;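 active = GFP/RFP ratio change of at least 30% with cell ATP level not reduced by more than half and red fluorescence within 50% of control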
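Assay system: HT1080 RFP-PRO-GFP cells. Benchmarks: DMSO vehicle wells and RFP-L50D-GFP reporter cell wells. Times: overnight cell settling, then overnight compound exposure, 37 °C, 5% CO2. Compound: 20 µM single dose, 1% DMSO. Read-out basis: GFP/RFP fluorescence ratio.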
DAGLB inh: DAGLB lipase inhibitors, primary screen, biochemical, fluorescence, HTS. Diacylglycerol lipase-beta (Homo sapiens), Q8NCG7. HEK293T DAGLB membrane lysate, EnzChek fluorogenic substrate. inhibition, % at 5.17 µM. 340,000 compounds, 0.059% hits; in the data active = inhibition above about 34%;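 note: 0% = enzyme with vehicle and 100% = wells lacking enzyme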
Target sequence (Q8NCG7 whole entry, looked up): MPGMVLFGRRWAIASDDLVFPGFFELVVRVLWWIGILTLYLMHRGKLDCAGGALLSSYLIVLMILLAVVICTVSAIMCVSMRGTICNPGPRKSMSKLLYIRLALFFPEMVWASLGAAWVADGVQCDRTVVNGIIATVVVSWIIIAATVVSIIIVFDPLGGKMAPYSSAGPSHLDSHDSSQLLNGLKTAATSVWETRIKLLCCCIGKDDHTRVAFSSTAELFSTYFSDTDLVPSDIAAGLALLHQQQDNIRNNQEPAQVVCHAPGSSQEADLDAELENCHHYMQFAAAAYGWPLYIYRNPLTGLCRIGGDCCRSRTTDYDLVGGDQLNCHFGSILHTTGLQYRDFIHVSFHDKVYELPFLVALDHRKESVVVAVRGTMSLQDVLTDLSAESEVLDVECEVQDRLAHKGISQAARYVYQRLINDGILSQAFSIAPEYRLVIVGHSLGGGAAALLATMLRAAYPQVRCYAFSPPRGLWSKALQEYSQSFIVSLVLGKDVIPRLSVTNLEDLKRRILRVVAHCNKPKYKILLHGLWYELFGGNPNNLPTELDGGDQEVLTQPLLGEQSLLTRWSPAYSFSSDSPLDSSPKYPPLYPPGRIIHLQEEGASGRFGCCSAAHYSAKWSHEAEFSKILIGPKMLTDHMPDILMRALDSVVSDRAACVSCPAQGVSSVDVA
HCV core dimer: inhibitors of HCV core protein dimerization, primary screen, biochemical, TR-FRET, high-throughput; TR-FRET GST/Flag-core106 dimerization, 1536-well; inhibition, % at 5 µM; 300,000 compounds, 0.33% hits; AID 1899, 2009;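 active = inhibition above the mean of all tested compounds plus 3 SD, set per screening campaign, cut at about 45% in these data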
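Assay system: Tagged HCV core106 pair (GST and Flag) | Buffer or medium: KF-containing HEPES buffer, pH 7.45, DTT, CHAPS, BSA | Also added: Eu donor and XL665 acceptor anti-tag antibodies | Dosing: One concentration, 5 µM, in 0.5% DMSO | Timing: 4 h at 22.5 °C | Technique: TR-FRET 671 and 617 nm emission | Repeats: Singlicate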
Numbers without * were called inactive; ? = inconclusive; . = no result given; + = active, no number. The list is not random: actives were taken first. Their share in the collection is about 1.1%.

SMILES	NR2E3 ag-1	Vif inh	NR2E3 ag-2	MT1-MMP act inh	DAGLB inh	HCV core dimer
COc1cccc(OC)c1C(=O)NCCOc1cc(C)cc(C)c1	1.5	-3.0	-3.7	2.4	-2.4	2.1
CNC(=O)C1Cc2ccccc2CN1S(=O)(=O)c1cccs1 (stereo unspecified)	-1.4	0.5	-24.1	-2.9	3.4	-0.3
CCOC(=O)C1Nc2ccccc2C2C(O)C(O)CC12 (stereo unspecified)	-1.8	13.4	7.9	46.3*	-9.2	7.7
CN(C)c1ccc(/C=C2\Oc3ccc(C#Cc4cccc(N)c4)cc3C2=O)cc1	.	62.6*	-81.3	-93.6	-70.8	.
CC(C)C(=O)Nc1ccc(C(=O)N/N=C/C2CC3C=CC2C3)cc1 (stereo unspecified)	-0.5	57.9*	13.8	2.6	-1.5	-5.0
CN(C)C(=O)c1cc(Cl)ccc1Sc1cc(Cl)ccc1Cl	-1.6	5.5	-5.4	6.7	-5.9	-2.3
O=[N+]([O-])c1cc(S(=O)(=O)Nc2ccc(Cl)cc2)ccc1N/N=C/c1ccncc1	-4.3	67.4*	-23.7	21.9	1.7	24.0
COC(=O)C[C@H]1CC[C@@H](NC(=O)Nc2c(C)noc2C)[C@@H](CO)O1	.	.	.	3.0	.	.
CC(=O)c1ccc(NC(=O)c2ccc3nc(-c4ccco4)c(-c4ccco4)nc3c2)cc1	-0.4	-6.4	-20.7	4.1	10.9	78.1*
C[N+](C)(C)CCN1C(=O)CSC1=O	0.3	54.8*	4.2	2.2	-1.2	-6.2
Cc1ccc(N=Nc2c(O)n(CN3CCOCC3)c3ccccc23)cc1	-0.1	0.8	-114.7	-28.9	-0.8	-17.5
O=[N+]([O-])c1nn(-c2ccc3c(c2)OCCO3)n(O)c1=Nc1ccc(Cl)cc1	5.6	10.3	86.0*	-6.1	9.8	17.2
COCCCn1c(SCC(=O)N2CCc3ccccc32)nnc1-c1ccoc1C	3.9	13.0	-10.8	-9.9	-0.6	54.8*
Fc1ccc(-c2n[nH]c(=S)c3ccccc23)cc1	3.4	52.2*	15.4	2.4	-0.6	25.3
O=C1NCCOC(=O)[C@@H](Cc2ccc(F)cc2)C/C=C\C[C@@H]1CC(=O)N(CCO)Cc1ccccc1	.	-9.5	-0.4	6.9	-0.4	.
COc1cccc(NC(=O)c2cc(-c3ccc(C)o3)nc3ccccc23)c1	-0.9	0.4	-14.8	-0.8	-1.7	48.2*
C[C@@H]1CN([C@H](C)CO)C(=O)CCCn2cc(nn2)CO[C@H]1CN(C)C(=O)c1ccccc1	.	69.7*	4.1	1.0	.	.
CC(=O)c1c(C)[nH]c(C(=O)OCc2ccc(Br)cc2)c1C	1.2	-18.1	5.9	-9.8	-4.4	1.3
O=S(=O)(Nc1cccnc1)c1ccc(C2CCCCC2)cc1	-1.2	.	91.7*	0.1	-2.7	11.3
Cc1ccc(NS(=O)(=O)c2ccc(-c3cnc(C4CC4)o3)cc2)cc1	-4.0	-1.4	36.8	-1.9	-2.8	-6.2
CC(C)(C)NC(=O)CN(Cc1ccc(F)cc1)C(=O)Cn1nnc(-c2ccc(F)cc2)n1	2.7	58.4*	-31.5	2.4	3.8	-0.1
CCOC(=O)Cc1csc(SCn2nnc3ccccc3c2=O)n1	0.8	6.3	-2.7	0.8	-2.2	2.4
O=C(O)CSc1cc(C(=O)c2cc(F)ccc2O)cn2c(=O)c3c(-c4ccccc4)csc3nc12	0.9	-3.2	-20.6	16.9	11.1	51.8*
O=C(Nc1ccc(F)cc1)C(c1ccccc1OC(F)(F)F)N1CCN(c2cccc(C(F)(F)F)n2)CC1 (stereo unspecified)	.	.	.	-1.5	.	.
Cc1cccc(N(C)S(=O)(=O)c2ccc3c(c2)C(C)(C)C(=O)N3C)c1	2.5	-1.8	7.4	0.8	0.7	54.1*
SMILES	NR2E3 ag-1	Vif inh	NR2E3 ag-2	MT1-MMP act inh	DAGLB inh	HCV core dimer
COc1ccc(C(=O)c2sc3nc(C)cc(-c4cccs4)c3c2N)cc1OC	3.4	175.8*	-35.4	-144.3	-6.7	-2.2
Cc1ccc(C2C(C=Nc3c(C)n(C)n(-c4ccccc4)c3=O)=C(c3ccccc3)Oc3ccccc32)cc1 (stereo unspecified)	-1.5	17.4	13.8	-7.5	-5.1	46.4*
O=C(C=Cc1ccccn1)c1ccccc1	.	70.0*	-78.8	22.8	-1.9	.
Clc1ccc(CSc2nnc(-c3cccnc3)n2Cc2ccco2)c(Cl)c1	2.3	2.8	-30.4	-23.9	2.4	48.2*
O=C(c1cc2sccc2n1Cc1ccccc1)N1CCN(c2nc3ccccc3s2)CC1	2.6	-28.0	79.6*	8.9	3.4	6.4
O=C(Cn1c(=O)n(Cc2ccco2)c(=O)c2c3c(sc21)CCCCC3)c1ccccc1	2.4	4.8	-5.1	-6.6	10.6	72.4*
CCCn1c(=O)c2[nH]c(-c3ccc(OCC(=O)Nc4ccc(C#N)cc4)cc3)nc2n(CCC)c1=O	-1.1	93.8*	-33.8	-4.4	1.4	6.5
CC(=O)N(C)C[C@@H]1Oc2ncc(Br)cc2C(=O)N([C@H](C)CO)C[C@@H]1C	.	-3.6	-6.8	-0.9	-1.1	.
CN(C)CCCNS(=O)(=O)c1ccc(-n2nnc3ccccc32)c([N+](=O)[O-])c1	-2.9	1.9	-9.9	-3.4	0.7	-2.5
O=C(CNCCO)N1CCc2ccccc21	1.5	7.6	-4.7	-2.0	-0.2	1.0
O=C1c2ccccc2[C@@H]2C[C@@H](O)[C@H](Nc3cccc4ccccc34)CCN12	.	83.0*	-24.2	-3.9	1.5	.
COc1ccccc1Cn1c(=S)[nH]c2cc(C(=O)N3CCCC(C)C3)ccc2c1=O (stereo unspecified)	.	-1.1	15.9	-0.6	0.5	.
Cc1cc(C2=NNC(=NC3CCCCC3)SC2)c(C)n1-c1c(C)n(C)n(-c2ccccc2)c1=O	2.4	7.2	-47.6	-3.7	5.5	64.9*
CCc1nnc(NCC(=O)N2CCc3ccccc32)s1	-0.6	3.6	-2.9	4.1	2.7	88.2*
Cc1nn(CC(=O)NC(=O)c2ccccc2)c(C)c1[N+](=O)[O-]	4.3	54.3*	21.4	9.4	0.6	.
Cc1ccc(-c2cc(C(=O)NC3=NCCS3)c3cc(Br)ccc3n2)o1	4.0	.	.	.	.	51.4*
CN[C@H]1C[C@H]2c3cc(N4CCN(C)CC4)ccc3CCN2C(=O)[C@H]1[C@H](C)O	.	.	8.6	-2.0	-0.7	.
O=c1cc(-c2ccccc2Cl)oc2cc(O)cc(O)c12	3.8	-3.6	-37.7	-16.3	-0.7	-4.0
Cc1nc(NS(=O)(=O)c2ccccc2)sc1C(=O)NNS(=O)(=O)c1ccccc1	3.0	-0.3	-4.2	-1.0	1.9	1.0
